HDAC3 inhib: human HDAC3 inhibition; O15379; recombinant HDAC3, fluorogenic peptide/trypsin coupled, fluorescence; inhibition, % at 8.3 µM; 320,000 tested, 0.15% active; AID 2718; in the data active = inhibition above about 26%, passing the limit was not always enough; inconclusive = no clear call, values can overlap the other calls
Target sequence (O15379 whole entry, looked up): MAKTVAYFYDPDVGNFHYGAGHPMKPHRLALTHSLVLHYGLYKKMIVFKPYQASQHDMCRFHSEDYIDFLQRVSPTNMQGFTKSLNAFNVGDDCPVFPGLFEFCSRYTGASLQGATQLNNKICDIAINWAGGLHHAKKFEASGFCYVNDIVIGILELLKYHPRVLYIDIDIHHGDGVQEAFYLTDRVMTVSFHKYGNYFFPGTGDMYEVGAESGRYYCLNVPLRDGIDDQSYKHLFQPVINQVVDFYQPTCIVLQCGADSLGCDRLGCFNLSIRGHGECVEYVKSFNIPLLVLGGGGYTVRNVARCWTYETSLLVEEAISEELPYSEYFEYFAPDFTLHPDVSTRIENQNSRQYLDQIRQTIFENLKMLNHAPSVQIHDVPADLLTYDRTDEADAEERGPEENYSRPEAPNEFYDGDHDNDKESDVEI
AI-2 QS modul: modulates the Vibrio harveyi AI-2 quorum sensing system; Vibrio harveyi JMH597 AI-2 luminescence/OD600 ratio, 9 h; hits give low values; strain lacks LuxN and CqsS sensors; 0 = neutral-control median; activity change, % at 7.5 µM; 300,000 tested, 0.4% active; AID 2094; in the data active = activity change below about -75%, passing the limit was not always enough; inconclusive = no clear call, values can overlap the other calls;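 note: luminescence divided by OD600 gain over 9 h not by final OD600 alone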
PolyA inhibitor: yeast polyadenylation inhibition | S. cerevisiae SKY197-pL101 polyadenylation reporter, beta-gal luminescence; efflux-impaired pdr1/pdr3 knockout yeast; score 100 = 6 SD above DMSO | activity score, % at 12 µM | 300,000 tested, 0.02% active | AID 1875;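 active = lowest replicate activity score at least 50, where 100 means six control SD above control mean; inconclusive = lowest score under 50 but half or more replicates reach 50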;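 note: yeast exposed to compound for 9 h at 30 °C; higher score means more reporter readthrough which indicates perturbed polyadenylation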
T cruzi repl: blocks replication of Trypanosoma cruzi | inhibition, % (test concentration not listed) | 300,000 tested, 1.4% active | T. cruzi beta-gal in NIH3T3, luminescence, 90 h;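 active = mean inhibition across valid replicates above about 55%, limit read from the data; inconclusive = mean below that limit but half or more replicates reach it; inactive = mean below it, under half of replicates reach it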;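 note: signal also drops with host cell toxicity which is not excluded here; 0% = plate median of DMSO wells and 100% = zero luminescence signal; higher percent means less beta-gal luminescence so fewer parasites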
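System – NIH/3T3 host cells with β-galactosidase reporter T. cruzi · Doses – single 50 nL compound addition per well in DMSO · Reagent – 5000 T. cruzi trypomastigotes/well · Medium – Low-serum DMEM with 2% FBS · Timing – ≥90 h infection period, 3 h prior cell attachment · Evaluation – parasite load inhibition, % · Technique – GalScreen luminescence, 60 min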
Efflux pump inh: inhibitors of Candida antifungal efflux pumps expressed in yeast. S. cerevisiae Candida pump triplex, Nile Red efflux. inhibition, % at 10 µM. 330,000 tested, 0.44% active. AID 485275;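 active = plate passing quality check with inhibition over a set limit, or well fluorescence over plate mean plus 4 SD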;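 note: Nile Red retained in pooled yeast measured as flow cytometry median fluorescence; 0% = buffer negative control and 100% = Enniatin B positive control; higher means more Nile Red kept so more efflux inhibition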
An asterisk follows results filed as active; ? = inconclusive; . = no result given. An excerpt weighted towards active compounds, which were near 2.2% of everything screened.

SMILES	HDAC3 inhib	AI-2 QS modul	PolyA inhibitor	T cruzi repl	Efflux pump inh
CC(C)(O)C#Cc1ccc(CN2CCC(n3nccc3NC(=O)C3CC3)CC2)cc1	?	27	0	-15	0
CN(C)CCCN(C(=O)c1ccc(S(=O)(=O)N2CCc3ccccc3C2)cc1)c1nc2ccc(F)cc2s1	.	7	-6	25	0
CCCNC(=S)NCc1ccc(Cl)cc1	.	-26	-2	-3	1
COC(=O)c1ccc(=O)c2nc3/c(=C/O)c(O)cc(=O)c3[nH]c12	3	.	.	.	0
CCn1c(SCC(=O)Nc2sc3c(c2C#N)CCCC3)nnc1-c1ccco1	4	-68	12	55*	0
O=C(Nc1nnc(SCc2cccnc2)s1)C1CC(=O)N(c2ccccc2)C1 (stereo not drawn)	-3	11	10	-8	0
CN(C)c1ccc(C2SCCN2C(=O)c2ccc([N+](=O)[O-])cc2)cc1 (stereo not drawn)	20	-8	-4	58*	0
CCCCNC(=O)c1cc2c(=O)n3cccc(C)c3nc2n(Cc2ccccc2)c1=N	-273	-4	1	60*	0
Clc1ccc(Nc2ccc(-n3ccnc3)nn2)cc1Cl	2	55	29	13	0
Cc1ccc(S(=O)(=O)NC(=O)c2cc(C)n(-c3ccc(N(C)C)cc3)c2C)cc1	-7	17	-11	-2	0
CCCCCCCCCCn1ccc(=N)cc1	4	25	-19	77*	1
O=[N+]([O-])c1ccc(C2Oc3ccccc3C3CC(c4ccccc4)=NN32)s1 (stereo not drawn)	-5	.	.	.	0
CC(=O)NS(=O)(=O)c1ccc(NC(=O)C(Sc2ccccc2)c2ccccc2)cc1 (stereo not drawn)	0	35	14	-13	0
CCN1/C(=C/C=C/C=C/c2sc3ccccc3[n+]2CC)Sc2ccccc21	36*	?	-8	58*	0.8*
COc1ccc([C@H]2CC(=O)C=C(c3cccc(NC(C)=O)c3)C2)cc1	1	.	.	.	0
CC(C)Cc1ccc(CN2CCCC(NC(=O)CCn3cnnn3)C2)cc1 (stereo not drawn)	0	18	2	56*	0
Cc1cc(NC(=O)c2cccs2)n(-c2nc3ccccc3[nH]2)n1	1	-1	-5	58*	0
Cc1ccc(S(=O)(=O)N(C)c2ccccc2C(=O)Nc2c(F)cccc2F)cc1	-3	10	16	-3	0
Cc1ccc(SCCN2CCN(C)CCC2=O)cc1	.	21	7	-13	.
O=C(O)COc1ccc(/C=N/NC(=O)c2cn(-c3ccccc3)nc2-c2ccccc2)cc1	10	-6	-5	-14	0
O=C(Nc1ccc(-c2csc(Nc3ccc(Cl)cc3)n2)cc1)c1cccc(C(F)(F)F)c1	6	32	-20	68*	0
CCCCOc1cccc(C(=O)Nc2ccc(NC(=O)c3cccs3)cc2)c1	-1	16	29	-1	1
CCN(Cc1ccc(O)cc1)CC1CCCN(CCc2cccc(F)c2)C1 (stereo not drawn)	1	14	2	61*	0
CN(Cc1ccnc2ccccc12)C(=O)C1CCC(=O)N(Cc2ccccc2F)C1 (stereo not drawn)	-2	15	2	-4	3
COCCn1c(SCC(=O)NC2CCCCC2)nnc1-c1ccncc1	3	3	10	-17	0
SMILES	HDAC3 inhib	AI-2 QS modul	PolyA inhibitor	T cruzi repl	Efflux pump inh
COc1ccc(C=C2C=C(C(C)(C)C)C(=O)C(C(C)(C)C)=C2)cc1OC	13	33	5	75*	1
COc1ccc(C(=O)Nc2cc(C)nn2-c2nc3ccccc3[nH]2)c(OC)c1	0	42	-21	61*	0
Cc1cc(C)c2c3c(sc2n1)C1(CCSCC1)C(C#N)=C(N)O3	-1	6	0	64*	0
CN1C(=O)C(C)(C)N(C(=O)c2cccc([N+](=O)[O-])c2)c2ccccc21	-11	17	-8	-2	0
O=[N+]([O-])c1ccc(S(=O)(=O)NCC(c2cccnc2)N2CCc3ccccc3C2)cc1 (stereo not drawn)	2	7	12	35	0
CCn1cc([N+](=O)[O-])c(C(=O)N2N=C(c3ccc4ccccc4c3)CC2c2cc(Br)ccc2O)n1 (stereo not drawn)	0	23	6	56*	0
CC(=O)O[C@H]1C(=O)[C@@]2(C)C([C@H](OC(=O)c3ccccc3)[C@]3(O)C[C@H](OC(=O)[C@H](O)[C@@H](NC(=O)c4ccccc4)c4ccccc4)C(C)=C1C3(C)C)[C@]1(OC(C)=O)CO[C@@H]1C[C@H]2O (stereo partly drawn)	2	-11	-6	61*	0
O=C(NCc1nc(-c2ccc(C(F)(F)F)cc2)no1)Nc1cc(Cl)cc(Cl)c1	19	.	-13	60*	0
Cc1nc(N)nc(N)c1CCCc1ccc(Cl)c(Cl)c1	-3	12	-5	62*	0
COc1ccc(CNc2ncnc3sccc23)cc1OC	-3	34	12	-9	0
O=C(NC(NNc1ccc([N+](=O)[O-])cc1)(C(F)(F)F)C(F)(F)F)c1ccccc1Cl	12	15	-8	-18	0
COc1ccc(-c2cn(Cc3ccc(C(=O)NCc4ccc(C)cc4)cc3)c(C(C)N)n2)cc1 (stereo not drawn)	?	5	38	42	0
Cc1noc2ncnc(Sc3ccc(Br)cc3)c12	2	-23	-35	62*	0
Cc1ccc2c(C(=O)CCl)c(C)[nH]c2c1	-2	41	-7	56*	0
Cc1cc(=O)oc2cc(Oc3ccc([N+](=O)[O-])cc3[N+](=O)[O-])ccc12	7	28	-15	-3	0
Cc1ccc(S(=O)(=O)N2CCOCC2)cc1NC(=O)COC(=O)Cc1cccs1	-1	-2	28	4	0
CCOC(=O)NNc1ccc2nonc2c1[N+](=O)[O-]	9	-92*	-17	3	0
CCN1CCN(C(=O)c2cc3cc(Cl)ccc3[nH]2)CC1	-8	-77*	5	20	0
COCCCNCCOc1ccc(C(C)(C)c2ccccc2)cc1	6	-2	-30	61*	0
COc1ccccc1N1CCN(c2ncc(C(=O)N3CCN(c4cccc(Cl)c4)CC3)c3ccccc23)CC1	-7	13	-6	61*	0
CCOc1cc(CNCCCN2CCOCC2)ccc1OCC(=O)NC(C)(C)C	2	0	-14	63*	0
COc1ccc(Cc2nc3ccc(C(=O)N(C)CCn4ccnc4)cc3o2)cc1OC	8	-5	1	-14	0
CCCn1c(NC(=O)c2ccc(Cl)c(S(=O)(=O)N3CCCC3)c2)nc2ccccc21	10	8	-3	66*	0
CC(=O)COC(=O)C1=NN(c2ccccc2)C(=O)CC1	-1	-3	-8	10	0
COc1ccc(N(CCCN2C(=O)c3cccc4cccc(c34)C2=O)C(=O)c2ccncc2)cc1	1	35	-1	55*	0
CCN(CC)CCn1c(NC(=O)c2ccc(C(F)(F)F)cc2)nc2ccccc21	-2	18	4	62*	0
COc1ccc(/C=C2\CCOC2=O)cc1	7	-16	2	-2	0
CCCN1CCN(C(=O)C2CCN(S(=O)(=O)c3c(C)noc3/C=C/c3ccc(C)cc3)CC2)CC1	4	9	13	33	0
COC(=O)C[C@H]1c2cc(C(F)(F)F)ccc2S(=O)(=O)N1Cc1ccccc1OC	6	16	?	-13	0

Screens (PubChem BioAssay)
